Among the data in ChEMBL document CHEMBL1148379 (J Med Chem, 2004) are Ki and Relative activity values, retold here.

Molecules are shown by their SMILES. pKi: −log10 of the molar value.

The target of assay [1] is Bifunctional dihydrofolate reductase-thymidylate synthase (Plasmodium falciparum K1, UniProt P13922, C59R/I164L/S108N). Briefly: Inhibitory activity against triple mutant dihydrofolate reductase (C59R S108N I164L DHFR).
Assay [2] deals with Bifunctional dihydrofolate reductase-thymidylate synthase (Plasmodium falciparum K1) (UniProt P13922). The assay is described as follows: Inhibitory activity against quadruple mutant dihydrofolate reductase (N51I C59R S108N I164L DHFR), relative to trimethoprim. In short, it runs like this:
(§1)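 Wild-type and mutant P. falciparum DHFR expressed in E. coli BL21(DE3)pLysS. Ki calculated assuming inhibitors compete with substrate at the active site.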

The target in assay [3] is Bifunctional dihydrofolate reductase-thymidylate synthase (Plasmodium falciparum K1, UniProt P13922, C59R/I164L/N51I/S108N). Briefly: Inhibitory activity against quadruple mutant dihydrofolate reductase (N51I C59R S108N I164L DHFR).
Chain of Bifunctional dihydrofolate reductase-thymidylate synthase (Plasmodium falciparum K1, UniProt P13922, C59R/I164L/N51I/S108N) (P13922 whole entry, looked up, stated change not applied): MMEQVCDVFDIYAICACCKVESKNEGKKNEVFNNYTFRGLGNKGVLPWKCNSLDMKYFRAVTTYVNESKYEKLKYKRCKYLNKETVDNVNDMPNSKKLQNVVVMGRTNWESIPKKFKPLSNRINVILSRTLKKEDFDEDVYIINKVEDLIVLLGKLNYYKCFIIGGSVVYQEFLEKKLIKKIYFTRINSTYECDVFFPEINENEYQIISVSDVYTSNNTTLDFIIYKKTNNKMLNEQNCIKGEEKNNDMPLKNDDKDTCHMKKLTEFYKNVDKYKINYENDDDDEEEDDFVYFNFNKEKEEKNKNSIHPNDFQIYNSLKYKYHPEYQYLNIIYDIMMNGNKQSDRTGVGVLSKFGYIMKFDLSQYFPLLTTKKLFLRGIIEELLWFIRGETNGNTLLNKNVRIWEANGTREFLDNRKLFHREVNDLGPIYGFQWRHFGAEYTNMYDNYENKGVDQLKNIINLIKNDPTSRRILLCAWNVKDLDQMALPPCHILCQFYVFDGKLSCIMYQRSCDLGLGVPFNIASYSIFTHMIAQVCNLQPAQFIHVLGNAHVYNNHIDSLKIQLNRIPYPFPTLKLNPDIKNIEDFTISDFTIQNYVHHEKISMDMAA
Assay [4] has as its target Bifunctional dihydrofolate reductase-thymidylate synthase (Plasmodium falciparum K1) (UniProt P13922). Briefly: Inhibitory activity against double mutant dihydrofolate reductase (C59R S108N DHFR), relative to trimethoprim. In short, it runs like this:
as §1

For assay [5] the target is unchanged. The assay is described as follows: Inhibitory activity against triple mutant dihydrofolate reductase (C59R S108N I164L DHFR), relative to trimethoprim. In short, it runs like this:
as §1

Assay [6] has the same target. The assay is described as follows: Inhibitory activity against wild-type dihydrofolate reductase (S108N DHFR), relative to trimethoprim. Summed up: as §1
Assay [7] addresses Bifunctional dihydrofolate reductase-thymidylate synthase (Plasmodium falciparum K1, UniProt P13922). Briefly: Inhibitory activity against double mutant dihydrofolate reductase (C59R+S108N DHFR).

Chain of Bifunctional dihydrofolate reductase-thymidylate synthase (Plasmodium falciparum K1, UniProt P13922, C59R/I164L/S108N) (P13922 whole entry, looked up, stated change not applied): as above
Chain of Bifunctional dihydrofolate reductase-thymidylate synthase (Plasmodium falciparum K1) (P13922 whole entry, looked up): as the sequence (P13922 whole entry, looked up, stated change not applied) above
Chain of Bifunctional dihydrofolate reductase-thymidylate synthase (Plasmodium falciparum K1, UniProt P13922) (P13922 whole entry): as the sequence (P13922 whole entry, looked up, stated change not applied) above

In general, pKi refers to the Ki on a negative log10 scale, so that one unit is a factor of ten. A higher pKi goes with a small Ki. As for `COc1ccc(Cc2cnc(N)nc2N)cc1OC` [DIAVERIDINE], the pKi in assay [1] is 5.58; in assay [3], 4.86; in assay [7], 6.63. Also, the Relative activity in assay [2] turned out to be 2.1; in assay [4], 1; in assay [5], 0.5; in assay [6], 1.1.

On to `CCCOc1cc(Cc2cnc(N)nc2N)ccc1OC`, for which the negative logarithm of the Ki (pKi) in assay [1] was 6.84; in assay [3], 6.04; in assay [7], 7.28. For the same compound, the Relative activity in assay [2] came out at 0.1; in assay [4], 0.2; in assay [5], 0.03; in assay [6], 0.2.

Take `CCCCCOc1cc(Cc2cnc(N)nc2N)ccc1OC`: the pKi is 6.60 in assay [1], 6.35 in assay [3] and 6.87 in assay [7]. Further, the Relative activity amounted to 0.1 in assay [2], 0.5 in assay [4], 0.04 in assay [5] and 0.2 in assay [6].

With `COc1cc(Cc2cnc(N)nc2N)ccc1OCCCOc1ccccc1`, the negative logarithm of the Ki (pKi) was 6.59 in assay [1], 6.22 in assay [3] and 7.43 in assay [7]. Further, the Relative activity in assay [2] stood at 0.09; in assay [4], 0.15; in assay [5], 0.05; in assay [6], 0.19.

For the compound `CCOc1cc(Cc2cnc(N)nc2N)ccc1OCCCc1ccccc1`, the pKi in assay [1] was 6.43; in assay [3], 6.28; in assay [7], 7.97. For the same compound, the Relative activity in assay [2] is 0.08; in assay [4], 0.08; in assay [5], 0.06; in assay [6], 0.1.

Take `CCc1nc(N)nc(N)c1Cc1ccc(OCc2ccccc2)c(OC)c1`: the results for the negative logarithm of the Ki (pKi) in assay [1], in assay [3] and in assay [7] were 5.43, 6.14 and 7.22, respectively. The Relative activity was found to be 0.11 in assay [2], 0.25 in assay [4], 0.66 in assay [5] and 0.3 in assay [6].

For the compound `CCCCCCCOc1cc(Cc2cnc(N)nc2N)ccc1OC`, the pKi in assay [1] is 6.53; in assay [3], 6.35; in assay [7] it was 6.99. For the same compound, the Relative activity stood at 0.1 in assay [2], 0.4 in assay [4], 0.05 in assay [5] and 0.3 in assay [6].

Regarding `COc1cc(Cc2cnc(N)nc2N)ccc1OCc1cc(OC)c(OC)c(OC)c1`, the values for the pKi in assay [1] and in assay [3] were 7.32 and 6.91, respectively.

Turning to `CCOc1cc(Cc2cnc(N)nc2N)ccc1OCCCOc1ccccc1`, the pKi is 6.78 in assay [1], 6.11 in assay [3] and 7.32 in assay [7]. The Relative activity in assay [2] was determined as 0.12; in assay [4], 0.2; in assay [5] it was 0.03; in assay [6], 0.06.

For `CCCCCCCOc1ccc(Cc2cnc(N)nc2N)cc1`, the pKi in assay [1] is 5.66; in assay [3], 5.86; in assay [7], 6.71. In addition, the Relative activity in assay [2] amounted to 0.2; in assay [4], 0.8; in assay [5], 0.4; in assay [6], 1.7.

For the compound `CCCCCOc1ccc(Cc2cnc(N)nc2N)cc1OCC`, the values for the negative logarithm of the Ki (pKi) in assay [1], in assay [3] and in assay [7] were 5.93, 6.04 and 7.33, respectively. The Relative activity in assay [2] came to 0.1; in assay [4] it was 0.2; in assay [5] it was 0.2; in assay [6], 0.1.

For the compound `COc1ccc(Cc2cnc(N)nc2N)cc1OCc1ccccc1`, the pKi in assay [1] is 6.20; in assay [3] it was 5.95; in assay [7], 6.84. Also, the Relative activity in assay [2] turned out to be 0.2; in assay [4], 0.6; in assay [5], 0.11; in assay [6], 0.7.

As to `COc1cc(Cc2c(C)nc(N)nc2N)ccc1OCc1ccccc1`, the pKi in assay [1] is 7.18; in assay [3], 7.03; in assay [7], 7.05. Further, the Relative activity in assay [2] was 0.01; in assay [4] it was 0.4; in assay [5], 0.01; in assay [6], 0.3.

As to `CCCOc1ccc(Cc2cnc(N)nc2N)cc1`, the negative logarithm of the Ki (pKi) was 5.96 in assay [1], 5.82 in assay [3] and 6.67 in assay [7]. The Relative activity was found to be 0.2 in assay [2], 0.9 in assay [4], 0.2 in assay [5] and 1.5 in assay [6].

For the compound `COc1cc(Cc2cnc(N)nc2N)ccc1OCCCc1ccccc1`, the pKi in assay [1] is 5.51; in assay [3] it was 5.95. For the same compound, the Relative activity in assay [2] is 0.17; in assay [4] it was 0.33; in assay [5], 0.54; in assay [6], 0.17.

Regarding `CCCCCOc1ccc(Cc2cnc(N)nc2N)cc1`, the results for the pKi in assay [1], in assay [3] and in assay [7] were 6.27, 6.04 and 6.86, respectively. For the same compound, the Relative activity stood at 0.1 in assay [2], 0.6 in assay [4], 0.1 in assay [5] and 0.8 in assay [6].

For `CCOc1ccc(Cc2cnc(N)nc2N)cc1OC`, the negative-log Ki (pKi) is 5.45 in assay [1], 4.93 in assay [3] and 6.73 in assay [7]. For the same compound, the Relative activity in assay [2] worked out at 1.8; in assay [4], 0.8; in assay [5], 0.6; in assay [6], 1.5.

Regarding `CCCOc1cc(Cc2c(N)nc(N)nc2CC)ccc1OCc1cc(OC)c(OC)c(OC)c1`, the pKi in assay [1] was 6.81; in assay [3], 6.16; in assay [7], 7.31. For the same compound, the Relative activity in assay [2] was 0.1; in assay [4], 0.2; in assay [5], 0.03; in assay [6] it was 0.17.

`COc1cc(Cc2cnc(N)nc2N)ccc1OCCCOCCCOc1ccccc1`: the results for the pKi in assay [1], in assay [3] and in assay [7] were 6.37, 5.66 and 6.81, respectively. In addition, the Relative activity was determined as 0.33 in assay [2], 0.63 in assay [4], 0.07 in assay [5] and 0.18 in assay [6].

Turning to `CCCCOc1cc(Cc2cnc(N)nc2N)ccc1OC`, the pKi in assay [1] was 6.11; in assay [3], 5.99; in assay [7], 6.71. Moreover, the Relative activity stood at 0.2 in assay [2], 0.8 in assay [4], 0.1 in assay [5] and 0.2 in assay [6].

Turning to `Nc1ncc(Cc2ccc(OCCCc3ccccc3)cc2)c(N)n1`, the pKi in assay [1] was 5.52; in assay [3], 6.10; in assay [7], 7.24. In addition, the Relative activity in assay [2] stood at 0.12; in assay [4], 0.44; in assay [5], 0.54; in assay [6] it was 0.57.

Consider `Nc1ncc(Cc2ccc(OCCCOc3ccccc3)cc2)c(N)n1`, for which the pKi is 6.33 in assay [1], 5.65 in assay [3] and 6.77 in assay [7]. Besides, the Relative activity in assay [2] is 0.34; in assay [4] it was 0.7; in assay [5], 0.08; in assay [6] it was 0.63.

For the compound `Nc1ncc(Cc2ccc(OCCCOCCCOc3ccccc3)cc2)c(N)n1`, the pKi was 6.58 in assay [1], 5.80 in assay [3] and 6.97 in assay [7]. Further, the Relative activity in assay [2] was 0.24; in assay [4] it was 0.45; in assay [5], 0.05; in assay [6] it was 0.68.

Turning to `COc1ccc(Cc2cnc(N)nc2N)cc1`, the results for the pKi in assay [1], in assay [3] and in assay [7] were 5.40, 4.69 and 6.33, respectively. Also, the Relative activity worked out at 3.1 in assay [2], 1.9 in assay [4], 0.7 in assay [5] and 2.3 in assay [6].

For the compound `CCOc1cc(Cc2cnc(N)nc2N)ccc1OCCCOCCCOc1ccccc1`, the pKi in assay [1] is 6.50; in assay [3], 6.03; in assay [7] it was 7.33. For the same compound, the Relative activity in assay [2] was found to be 0.14; in assay [4], 0.19; in assay [5] it was 0.06; in assay [6] it was 0.22.
